According to ChEMBL document CHEMBL1138245, “Discovery of N1-(6-chloroimidazo[2,1-b][1,3]thiazole-5-sulfonyl)tryptamine as a potent, selective, and orally active 5-HT(6) receptor agonist” (J Med Chem, 2007):
In brackets after ≈: the same amount, converted by molar mass. Activity calls are given as the source filed them. The calls are words filed in the database; no cut-off is given here.

Tests used:
[1] = target: 5-hydroxytryptamine receptor 4 (Homo sapiens) (UniProt Q13639); test: Inhibition of human 5HT4 receptor expressed in CHO cells at 100 nM; format: cell-based
Sequence of 5-hydroxytryptamine receptor 4 (Homo sapiens) (Q13639 whole entry): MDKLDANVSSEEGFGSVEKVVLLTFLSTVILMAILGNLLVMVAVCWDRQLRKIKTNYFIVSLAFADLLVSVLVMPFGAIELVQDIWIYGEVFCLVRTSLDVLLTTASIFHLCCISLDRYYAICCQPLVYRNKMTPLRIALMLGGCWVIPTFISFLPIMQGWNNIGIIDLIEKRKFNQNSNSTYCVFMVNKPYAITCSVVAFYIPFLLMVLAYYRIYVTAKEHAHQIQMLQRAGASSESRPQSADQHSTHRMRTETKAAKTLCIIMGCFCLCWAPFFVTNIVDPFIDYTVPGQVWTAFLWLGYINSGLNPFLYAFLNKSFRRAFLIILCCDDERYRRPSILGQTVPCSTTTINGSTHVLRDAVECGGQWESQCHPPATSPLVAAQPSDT

[2] = Drug level in Sprague-Dawley rat plasma at 100 mg/kg, po after 1 hr; format: ADME, organism-based; set-up: dose 100 mg/kg, route oral
Method in brief: (§1)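 Rats given a single 3 mg/kg ip or 100 mg/kg oral dose; plasma and brain concentrations measured over time to assess brain/plasma ratio.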

[3] = Metabolic stability in mouse liver microsomes; format: ADME, Microsome
[4] = Ratio of drug level in brain to plasma in Sprague-Dawley rat at 100 mg/kg, po after 2 hrs; format: ADME, organism-based; set-up: dose 100 mg/kg, route oral; settings: read-out: BPR
Method in brief: (§2)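 Rats given a single dose, 3 mg/kg ip or 100 mg/kg oral; drug concentrations measured in plasma and brain at timed points after dosing; brain/plasma concentration ratio calculated.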

[5] = Drug level in Sprague-Dawley rat brain at 3 mg/kg, ip after 0.5 hr; format: ADME, organism-based; set-up: dose 3 mg/kg, route intraperitoneal; settings: read-out: Drug uptake; method in brief: as §1
[6] = Ratio of drug level in brain to plasma in Sprague-Dawley rat at 100 mg/kg, po after 1 hr; format: ADME, organism-based; set-up: dose 100 mg/kg, route oral; settings: read-out: BPR; method in brief: as §2
[7] = Drug level in Sprague-Dawley rat plasma at 3 mg/kg, ip after 0.5 hr; format: ADME, organism-based; set-up: dose 3 mg/kg, route intraperitoneal; method in brief: as §1
[8] = Ratio of drug level in brain to plasma in Sprague-Dawley rat at 3 mg/kg, ip after 2 hrs; format: ADME, organism-based; set-up: dose 3 mg/kg, route intraperitoneal; settings: read-out: BPR; method in brief: as §2
[9] = Ratio of drug level in brain to plasma in Sprague-Dawley rat at 3 mg/kg, ip after 4 hrs; format: ADME, organism-based; set-up: dose 3 mg/kg, route intraperitoneal; settings: read-out: BPR; method in brief: as §2
[10] = target: 5-hydroxytryptamine receptor 2A (Homo sapiens) (UniProt P28223); test: Displacement of [125I]DOI from human 5HT2A receptor expressed in CHO cells at 1 uM; format: cell-based
Sequence of 5-hydroxytryptamine receptor 2A (Homo sapiens) (P28223 whole entry): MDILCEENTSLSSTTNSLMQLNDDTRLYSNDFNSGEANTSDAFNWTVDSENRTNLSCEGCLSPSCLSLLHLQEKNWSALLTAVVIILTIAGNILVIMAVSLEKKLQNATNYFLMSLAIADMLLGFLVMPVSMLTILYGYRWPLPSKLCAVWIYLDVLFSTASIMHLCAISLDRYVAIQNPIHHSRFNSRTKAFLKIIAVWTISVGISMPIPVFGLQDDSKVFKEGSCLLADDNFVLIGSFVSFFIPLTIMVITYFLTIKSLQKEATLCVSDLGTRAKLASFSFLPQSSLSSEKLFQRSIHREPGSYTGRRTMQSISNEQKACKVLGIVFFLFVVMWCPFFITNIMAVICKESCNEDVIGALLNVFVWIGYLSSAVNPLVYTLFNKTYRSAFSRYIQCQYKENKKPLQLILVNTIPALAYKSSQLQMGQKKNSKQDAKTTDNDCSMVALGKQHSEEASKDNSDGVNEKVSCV

[11] = AUC in dog at 5 mg/kg, po; format: ADME, organism-based, Canis lupus familiaris; set-up: dose 5 mg/kg, route oral; settings: plasma
[12] = Drug level in Sprague-Dawley rat brain at 3 mg/kg, ip after 0.25 hr; format: ADME, organism-based; set-up: dose 3 mg/kg, route intraperitoneal; settings: read-out: Drug uptake; method in brief: as §1
[13] = Metabolic stability in dog liver microsomes; format: ADME, Canis lupus familiaris, Microsome
[14] = Half life in dog at 1 mg/kg, iv; format: ADME, organism-based, Canis lupus familiaris; set-up: dose 1 mg/kg, route intravenous; settings: in vivo
[15] = Oral bioavailability in dog at 5 mg/kg; format: ADME, organism-based, Canis lupus familiaris; settings: in vivo
[16] = target: 5-hydroxytryptamine receptor 5A (Homo sapiens) (UniProt P47898); test: Inhibition of human 5HT5 receptor expressed in CHO cells at 100 nM; format: cell-based
Sequence of 5-hydroxytryptamine receptor 5A (Homo sapiens) (P47898 whole entry): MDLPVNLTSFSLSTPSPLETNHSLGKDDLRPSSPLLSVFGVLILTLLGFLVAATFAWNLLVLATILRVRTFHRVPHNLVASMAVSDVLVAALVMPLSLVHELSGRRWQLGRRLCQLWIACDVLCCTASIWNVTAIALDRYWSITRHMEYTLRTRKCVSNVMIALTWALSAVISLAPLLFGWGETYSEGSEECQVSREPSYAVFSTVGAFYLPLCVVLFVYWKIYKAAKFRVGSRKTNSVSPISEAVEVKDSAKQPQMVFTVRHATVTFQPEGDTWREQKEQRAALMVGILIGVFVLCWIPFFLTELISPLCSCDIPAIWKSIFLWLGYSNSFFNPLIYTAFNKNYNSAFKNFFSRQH

[17] = Half life in rat at 1 mg/kg, iv; format: ADME, organism-based; set-up: dose 1 mg/kg, route intravenous; settings: in vivo
[18] = Metabolic stability in rat liver microsomes; format: ADME, Microsome
[19] = Drug level in Sprague-Dawley rat brain at 3 mg/kg, ip after 2 hrs; format: ADME, organism-based; set-up: dose 3 mg/kg, route intraperitoneal; settings: read-out: Drug uptake; method in brief: as §1
[20] = Volume of distribution in dog at 1 mg/kg, iv; format: ADME, organism-based, Canis lupus familiaris; set-up: dose 1 mg/kg, route intravenous; settings: in vivo, read-out: Vdss
Rattus norvegicus [21] = organism: Rattus norvegicus; test: Decrease in water intake in schedule-induced polydipsia rat model; format: functional, organism-based
[22] = Drug level in Sprague-Dawley rat plasma at 100 mg/kg, po after 0.25 hr; format: ADME, organism-based; set-up: dose 100 mg/kg, route oral; method in brief: as §1
[23] = target: 5-hydroxytryptamine receptor 1D (Homo sapiens) (UniProt P28221); test: Displacement of [3H]5HT from human 5HT1D receptor expressed in CHO cells at 1 uM; format: cell-based
Sequence of 5-hydroxytryptamine receptor 1D (Homo sapiens) (P28221 whole entry): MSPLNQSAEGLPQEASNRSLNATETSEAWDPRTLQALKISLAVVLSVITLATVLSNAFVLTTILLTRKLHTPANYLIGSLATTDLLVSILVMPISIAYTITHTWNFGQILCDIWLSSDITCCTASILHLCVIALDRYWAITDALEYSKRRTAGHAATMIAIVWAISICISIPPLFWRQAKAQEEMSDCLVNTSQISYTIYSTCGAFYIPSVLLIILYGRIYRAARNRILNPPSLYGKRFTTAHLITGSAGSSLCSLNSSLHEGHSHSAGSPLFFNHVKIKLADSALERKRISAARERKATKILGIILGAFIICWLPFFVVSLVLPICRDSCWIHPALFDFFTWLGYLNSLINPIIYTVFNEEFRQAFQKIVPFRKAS

[24] = Metabolic stability in human liver microsomes; format: ADME, Microsome
[25] = Drug level in Sprague-Dawley rat plasma at 3 mg/kg, ip after 1 hr; format: ADME, organism-based; set-up: dose 3 mg/kg, route intraperitoneal; method in brief: as §1
[26] = Drug level in Sprague-Dawley rat brain at 100 mg/kg, po after 2 hrs; format: ADME, organism-based; set-up: dose 100 mg/kg, route oral; settings: read-out: Drug uptake; method in brief: as §1
[27] = AUC in rat at 10 mg/kg, po; format: ADME, organism-based; set-up: dose 10 mg/kg, route oral; settings: plasma
[28] = Drug level in Sprague-Dawley rat brain at 100 mg/kg, po after 0.5 hr; format: ADME, organism-based; set-up: dose 100 mg/kg, route oral; settings: read-out: Drug uptake; method in brief: as §1
[29] = Aqueous solubility at pH 8; format: physicochemical
[30] = Drug level in Sprague-Dawley rat plasma at 100 mg/kg, po after 4 hrs; format: ADME, organism-based; set-up: dose 100 mg/kg, route oral; method in brief: as §1
[31] = Cmax in rat at 10 mg/kg, po; format: ADME, organism-based; set-up: dose 10 mg/kg, route oral; settings: in vivo
[32] = target: 5-hydroxytryptamine receptor 1B (Homo sapiens) (UniProt P28222); test: Displacement of [3H]5-HT from human 5HT1B receptor expressed in CHO cells at 1 uM; format: cell-based
Sequence of 5-hydroxytryptamine receptor 1B (Homo sapiens) (P28222 whole entry): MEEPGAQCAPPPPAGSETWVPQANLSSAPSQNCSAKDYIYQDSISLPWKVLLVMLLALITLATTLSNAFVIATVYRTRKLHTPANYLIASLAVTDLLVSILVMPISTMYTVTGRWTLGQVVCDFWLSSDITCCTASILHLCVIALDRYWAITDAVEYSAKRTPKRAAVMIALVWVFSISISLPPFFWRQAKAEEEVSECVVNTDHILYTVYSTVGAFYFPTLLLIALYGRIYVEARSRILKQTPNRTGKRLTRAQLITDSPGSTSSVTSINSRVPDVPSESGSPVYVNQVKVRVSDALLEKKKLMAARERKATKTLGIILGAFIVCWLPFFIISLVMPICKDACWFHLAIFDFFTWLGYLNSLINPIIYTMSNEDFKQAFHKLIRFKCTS

[33] = target: T1, 5-hydroxytryptamine receptor 1F (Homo sapiens) (UniProt P30939); test: Displacement of [3H]5-HT from human 5HT1F receptor expressed in CHO cells at 1 uM; format: cell-based
T1 sequence (whole entry): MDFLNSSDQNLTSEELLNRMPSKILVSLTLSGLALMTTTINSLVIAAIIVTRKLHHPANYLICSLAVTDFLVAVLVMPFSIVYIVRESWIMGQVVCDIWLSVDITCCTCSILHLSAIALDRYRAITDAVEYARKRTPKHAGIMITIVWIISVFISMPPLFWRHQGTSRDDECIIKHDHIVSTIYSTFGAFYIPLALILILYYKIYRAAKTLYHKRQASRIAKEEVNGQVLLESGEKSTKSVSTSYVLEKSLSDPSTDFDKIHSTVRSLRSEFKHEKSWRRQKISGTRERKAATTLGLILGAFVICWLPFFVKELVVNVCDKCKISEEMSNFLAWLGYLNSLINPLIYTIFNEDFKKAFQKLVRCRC

[34] = Volume of distribution in rat at 1 mg/kg, iv; format: ADME, organism-based; set-up: dose 1 mg/kg, route intravenous; settings: in vivo, read-out: Vdss
[35] = Drug level in Sprague-Dawley rat plasma at 100 mg/kg, po after 2 hrs; format: ADME, organism-based; set-up: dose 100 mg/kg, route oral; method in brief: as §1
Rattus norvegicus [36] = organism: Rattus norvegicus; test: Effect on water intake in non-SIP rat model; format: functional, organism-based
[37] = Oral bioavailability in rat at 10 mg/kg; format: ADME, organism-based; settings: in vivo
[38] = Drug level in Sprague-Dawley rat plasma at 3 mg/kg, ip after 4 hrs; format: ADME, organism-based; set-up: dose 3 mg/kg, route intraperitoneal; method in brief: as §1
[39] = Drug level in Sprague-Dawley rat brain at 100 mg/kg, po after 4 hrs; format: ADME, organism-based; set-up: dose 100 mg/kg, route oral; settings: read-out: Drug uptake; method in brief: as §1
[40] = target: Beta-2 adrenergic receptor (Homo sapiens) (UniProt P07550); test: Displacement of radio ligand from beta-2 adrenergic receptor at 100 nM
Sequence of Beta-2 adrenergic receptor (Homo sapiens) (P07550 whole entry, looked up): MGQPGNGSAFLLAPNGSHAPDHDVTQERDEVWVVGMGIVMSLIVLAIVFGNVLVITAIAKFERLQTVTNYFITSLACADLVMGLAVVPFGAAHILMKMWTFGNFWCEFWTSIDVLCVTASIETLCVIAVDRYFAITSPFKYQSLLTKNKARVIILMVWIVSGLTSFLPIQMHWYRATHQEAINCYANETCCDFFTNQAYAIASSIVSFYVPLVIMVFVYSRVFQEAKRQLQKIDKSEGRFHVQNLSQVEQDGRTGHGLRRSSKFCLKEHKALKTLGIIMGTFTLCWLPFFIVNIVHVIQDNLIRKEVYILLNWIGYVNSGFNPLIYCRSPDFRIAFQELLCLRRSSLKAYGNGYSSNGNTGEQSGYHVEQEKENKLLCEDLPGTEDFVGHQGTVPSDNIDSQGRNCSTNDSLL

[41] = Drug level in Sprague-Dawley rat brain at 3 mg/kg, ip after 1 hr; format: ADME, organism-based; set-up: dose 3 mg/kg, route intraperitoneal; settings: read-out: Drug uptake; method in brief: as §1
[42] = Drug level in Sprague-Dawley rat plasma at 100 mg/kg, po after 0.5 hr; format: ADME, organism-based; set-up: dose 100 mg/kg, route oral; method in brief: as §1
[43] = Ratio of drug level in brain to plasma in rat at 3 mg/kg, ip or 100 mg/kg, po; format: ADME, organism-based; settings: read-out: BPR; method in brief: as §2
[44] = Drug level in Sprague-Dawley rat brain at 3 mg/kg, ip after 4 hrs; format: ADME, organism-based; set-up: dose 3 mg/kg, route intraperitoneal; settings: read-out: Drug uptake; method in brief: as §1
[45] = Tmax in dog at 5 mg/kg, po; format: ADME, organism-based, Canis lupus familiaris; set-up: dose 5 mg/kg, route oral; settings: in vivo

For NCCc1cn(S(=O)(=O)c2c(Cl)nc3sccn23)c2ccccc12, the inhibition [1] was < 50%, the concentration at 1 h [2] was 312 ng/mL and the half-life [3] was > 1 h. The Kp at 2 h [4] was 0.25, the concentration at 0.5 h [5] was 11.5 ng/mL and the Kp at 1 h [6] was 0.14. The concentration at 0.5 h [7] was 66 ng/mL, the Kp at 2 h [8] was 0.33 and the Kp at 4 h [9] was 1.39. The Activity [10] was 25%, the AUC [11] was 1430 ng·h/mL and the concentration at 0.25 h [12] was 8.4 ng/mL. It also gave a half-life [13] of 0.433 h, a half-life [14] of 2.9 h and a bioavailability [15] of 55%. For the same compound, the inhibition [16] was < 50%, the half-life [17] was 5.4 h and the half-life [18] was 8 min. The concentration at 2 h [19] was 1.1 ng/mL, the Vd [20] was 7.9 L/kg and the Activity (Rattus norvegicus [21]) was “Dose-dependent effect”. The concentration at 0.25 h [22] was 120 ng/mL, the Activity [23] was 21% and the half-life [24] was > 1 h. For the same compound, the concentration at 1 h [25] was 21 ng/mL, the concentration at 2 h [26] was 59.6 ng/mL and the AUC [27] was 190 ng·h/mL. For the same compound, the concentration at 0.5 h [28] was 194 ng/mL, the solubility [29] was 240 µg/mL (≈ 630 µM) and the concentration at 4 h [30] was 372 ng/mL. It also gave a Cmax [31] of 49 ng/mL, an Activity [32] of 36% and an Activity [33] of 40%. The Vd [34] was 24 L/kg, the concentration at 2 h [35] was 239 ng/mL and the Activity (Rattus norvegicus [36]) was “inactive”. It also gave a bioavailability [37] of 23%, a concentration at 4 h [38] of 4.3 ng/mL and a concentration at 4 h [39] of 98 ng/mL. The Activity [40] was < 50%, the concentration at 1 h [41] was 14.2 ng/mL and the concentration at 0.5 h [42] was 356 ng/mL. The Kp [43] was 0.1, the concentration at 4 h [44] was 6 ng/mL and the Tmax [45] was 2.3 h.
